Rows were chosen to be rich in hits. Some 1.4% of all compounds tested hit in one or more screens of this group.
CTSL1 counter = cathepsin L1 inhibition, PFM18AAP counter-screen; hit rate 0.49% among 300,000; recombinant F. hepatica cathepsin L1, Z-Leu-Arg-MCA fluorescence; inhibition, % at 5.96 µM;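 active = inhibition above the mean of all tested compounds plus 3 SD, set per screening campaign, cut at about 17% in these data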;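 note: 0% = plate median of test compound wells and 100% = 1 µM Z-Phe-Ala-diazomethylketone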
FXIIa inh = factor XIIa (human) inhibition | P00748 | purified FXIIa, Boc-QGR-AMC fluorogenic substrate, 2 h | inhibition, % at 5 µM | hit rate 0.3% among 220,000 | AID 800; in the data active = inhibition above about 40%;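 note: 0% = enzyme with no compound and 100% = blank without enzyme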
KLK5 inh = blocks human kallikrein 5 protease activity | Q9Y337 | recombinant hK5, fluorogenic AMC substrate cleavage | inhibition, % at 5 µM | hit rate 0.59% among 210,000 | AID 873;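 active = inhibition of 40% or more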;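 note: 0% = enzyme controls without compound and 100% = no-enzyme blanks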
Thrombin inh = inhibitors of human thrombin; P00734; alpha-thrombin, Boc-VPR-AMC fluorogenic substrate cleavage; inhibition, % at 5 µM; hit rate 0.26% among 220,000; AID 1046;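 active = inhibition at or above 40%; inactive = inhibition below 40%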;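 note: 0% = enzyme with no compound and 100% = wells without enzyme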
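Test system: human alpha-thrombin protein / Dosing: one concentration per compound, 5 µM, with 0.2% DMSO / Medium: pH 7.5 Tris-saline with Tween 20 / Benchmarks: no-compound enzyme wells and no-enzyme blanks / Read-out basis: percent inhibition of thrombin substrate cleavage / Timing: reaction at room temperature / Measured by: fluorescence, ex 355 nm, em 460 nm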
Rce1 inh = blocks yeast Ras-converting enzyme | hit rate 0.27% among 290,000 | Q03530 | yeast membranes, quenched prenylated peptide cleavage fluorescence | calls only | AID 2563;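 active = fall in fluorescence gain of 50% or more versus controls, with final raw signal at or below 3038400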;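 note: plate controls were neutral control wells for no effect and wells lacking membranes for full effect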
FXIa inh 1536 = inhibitors of human coagulation factor XIa; hit rate 0.14% among 220,000; purified FXIa, Boc-Glu-Ala-Arg-AMC fluorogenic substrate; inhibition, % at 5 µM; P03951;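 active = inhibition of at least 40%; inactive = inhibition below 40%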;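 note: fluorescence of freed AMC excited at 355 nm; 0% = enzyme without compound and 100% = no enzyme blank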
Target sequence (P03951 19-387 limits assumed): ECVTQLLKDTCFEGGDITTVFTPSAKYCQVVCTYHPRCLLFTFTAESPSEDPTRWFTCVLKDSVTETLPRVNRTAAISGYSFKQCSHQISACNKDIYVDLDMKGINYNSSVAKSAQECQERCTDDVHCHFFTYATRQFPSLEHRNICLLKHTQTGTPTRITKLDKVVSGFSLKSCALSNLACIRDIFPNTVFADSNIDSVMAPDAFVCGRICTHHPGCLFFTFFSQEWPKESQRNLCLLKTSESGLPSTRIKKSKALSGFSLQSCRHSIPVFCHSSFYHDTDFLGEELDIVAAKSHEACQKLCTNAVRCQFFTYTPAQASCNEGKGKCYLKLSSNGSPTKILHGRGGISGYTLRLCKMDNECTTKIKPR
Target sequence (P03951 388-625 limits assumed): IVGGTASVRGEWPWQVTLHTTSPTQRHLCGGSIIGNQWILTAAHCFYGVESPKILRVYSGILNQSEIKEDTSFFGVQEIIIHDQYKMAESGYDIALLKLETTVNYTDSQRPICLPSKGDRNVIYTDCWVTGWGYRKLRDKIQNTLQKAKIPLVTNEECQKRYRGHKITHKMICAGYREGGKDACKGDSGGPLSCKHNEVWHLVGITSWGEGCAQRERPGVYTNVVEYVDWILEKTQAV
An asterisk follows results filed as active; i = inactive; / = no result shown; + = active, no number; ! = not confirmed by another sample.

SMILES	CTSL1 counter	FXIIa inh	KLK5 inh	Thrombin inh	Rce1 inh	FXIa inh 1536
CCCCNC(=O)c1cc2c(=O)n3cccc(C)c3nc2n(Cc2ccccc2)c1=N	-2	-32	-97	-19	+	-25
O=c1cc(-c2ccc([N+](=O)[O-])cc2)nc2cc(-c3ccc(Cl)cc3)[nH]n12	-6	-3	48*	63*	/	16
Cc1ccc(N=Cc2c(O)n(-c3ccc4c(c3)OCO4)c(=O)c3ccccc23)cc1	-2	43*	2	1	i	-3
O=c1c2cc3c(nc2[nH]c(=S)n1-c1ccccc1)CCCC3	-1	4	-6	-9	/	-1
CC1=C(C(=O)Nc2ccccc2C(F)(F)F)C(c2ccc(C)s2)NC(=S)N1 (stereo unspecified)	0	7	-2	-8	i	-4
Cc1ccn(CC(=O)O)c(=O)c1	1	58*	-2	-6	i	28
Nc1ccccc1Oc1ccc2ccccc2c1	-2	3	-2	-12	+	-5
NS(=O)(=O)c1ccc(N/N=C/c2cn(-c3ccccc3)nc2-c2cccs2)c([N+](=O)[O-])c1	4	-2	-19	3	i	0
O=C(COC(=O)c1ccccc1Cc1ccccc1)NC1CCS(=O)(=O)C1 (stereo unspecified)	0	/	/	/	+	/
O=C(CSc1nnnn1-c1ccccc1)CSc1nnnn1-c1ccccc1	22*	5	-6	0	i	-1
O=C(O)c1ccc(/C=N/NC(=O)c2ccc(F)cc2)cc1	2	-1	-4	68*	i	-6
CCOC(=O)C[n+]1c(C)sc2ccc(OC)cc21	3	43*	-10	1	i	9
CN1CCN(NC(=O)/C=C/c2cccc([N+](=O)[O-])c2)CC1	2	/	/	/	i	/
c1ccc(-c2csc3ncnc(NCC4COc5ccccc5O4)c23)cc1 (stereo unspecified)	-2	41*	57*	18	i	17
CC(C)c1ccc(/C=N/NC(=O)C(=O)NCCCN2CCOCC2)cc1	-1	25	-17	-2	i	22
CSc1ccccc1N=Cc1nc(-c2ccccc2)oc1O	8	12	-5	0	i	7
O=C(NCC1CCCO1)c1cc(C(=O)C2CCCCC2)c[nH]1 (stereo unspecified)	5	-1	-8	-8	i	-8
O=C(NCc1ccccc1)c1cccnc1N1CCOCC1	-6	-8	72*	10	i	2
CCN(CC)S(=O)(=O)c1ccc(N2CCOCC2)c(NC(=O)CC(C)(C)C)c1	0	8	3	1	i	2
CCC(=O)N/C(=N/c1nc(C)cc(C)n1)Nc1cccc(OC)c1	0	14	-10	94*	i	-2
Cc1ccc2ncc(S(=O)(=O)c3ccccc3)c(N3CCCCC3C)c2c1 (stereo unspecified)	4	/	/	/	i	/
CCNc1nc(NCC)nc(SCCOC(=O)Nc2ccc(Cl)cc2Cl)n1	0	10	-6	-4	i	2
COc1cc(-c2nc3cnccn3c2Nc2ccccc2)ccc1O	10	-5	-4	-13	i	-12
Cc1ccc(C)c(S(=O)(=O)ON2C(=O)c3ccccc3C2=O)c1	12	77*	9	48*	i	62*
Cc1csc(NC(=O)CSc2nc(=O)[nH]c3c2CCCC3)n1	4	/	/	/	i	/
SMILES	CTSL1 counter	FXIIa inh	KLK5 inh	Thrombin inh	Rce1 inh	FXIa inh 1536
Cc1cc(N2CCN(c3ccccc3)CC2)nc(-c2ccccc2)n1	0	23	65*	83*	i	3
CCCCC(=O)Nc1ncc2c(n1)CC(C)(C)CC2=O	4	-5	-3	0	i	-7
O=C(CCl)Nc1cn(-c2ccccc2)nc1-c1ccc(F)cc1	77*	/	-4	-6	i	-3
COC(=O)c1ccc(CNC(=O)Cn2nnnc2CN(C)C(C)C)cc1	-3	/	/	/	i	/
COc1ccc(C)cc1NC(=O)CN1C(=O)COc2ccc(S(=O)(=O)N3CCCCCC3)cc21	0	/	/	/	i	/
NC(=S)N/N=C1\CCOc2ccc(Cl)cc21	63*	5	-3	-5	/	2
CCOC(=O)C1=C(CSc2nc(C)cc(C)c2C#N)OC(N)=C(C#N)C1c1ccccc1 (stereo unspecified)	2	-2	-11	-5	i	-5
NC(=O)COC(=O)c1cccc(S(=O)(=O)N2CCN(c3ccc(F)cc3)CC2)c1	-4	-1	-6	-2	i	-4
CC1CCC2(CC1)OCC1(CCC3(COC4(CCC(C)CC4)OC3)C1=O)CO2 (stereo unspecified)	-3	-1	-6	/	i	-2
COc1ccc(NC(=O)COC(=O)c2ccccc2SCC(=O)N2CCCC2)cc1	-2	/	/	/	i	/
CC1CCC(NC(=O)C2c3ccccc3C(=O)N2Cc2cccs2)CC1 (stereo unspecified)	3	18	44*	17	i	4
C/C(=N/NC(N)=S)c1cc2ccc(O)cc2oc1=O	20*	2	4	-8	i	6
O=C(CN(Cc1ccccc1)C(=O)CCl)c1cccc(Br)c1	75*	/	/	/	/	/
NC(N)=NC(=O)c1nc(Cl)c(N)nc1N	4	8	-19	-3	+!	3
CCCCNC(=O)Cc1coc2ccc3ccccc3c12	4	20	58*	8	i	1
O=C(CCNS(=O)(=O)c1ccc2[nH]c(=O)oc2c1)NCc1ccccc1	-3	/	/	/	+	/
CC(C)=CCN1CCN(Cc2cnc(-c3ccccc3)s2)CC1CCO (stereo unspecified)	-6	5	/	-5	i	2
COc1ccc2c(c1)c1ncn(CCN3CCCC3)c(=O)c1n2C	-2	4	-7	-6	+	-6
N/C(=N\OS(=O)(=O)c1ccc2ccccc2c1)c1ccncc1	43*	12	-23	0	i	3
O=C(O)CCCNC(=O)Cc1ccccc1	1	8	2	-2	i	1
O=C(O)/C=C/C(=O)N1CCN(S(=O)(=O)c2cc(C(F)(F)F)ccc2Cl)CC1	0	31	53*	18	i	34
O=C(CSc1nc2scc(-c3ccco3)c2c(=O)n1-c1ccccc1)N1CCOCC1	-2	3	-6	2	i	7
CCN(CC)S(=O)(=O)c1ccc2c(c1)nc(CCC(=O)OCC(=O)Nc1cc(Cl)cc(Cl)c1)n2C	-3	13	-28	0	i	8
Cc1oc(-c2ccccc2F)nc1CS(=O)CC(=O)NC1CCCC1 (stereo unspecified)	0	/	/	/	i	/
C=CC#CC1(O)CC(C)N(C)CC1C (stereo unspecified)	0	28	46*	31	i	28
